Data published in ChEMBL document CHEMBL1165850, “Synthesis, biological evaluation and molecular docking of novel series of spiro [(2H,3H) quinazoline-2,1'- cyclohexan]-4(1H)-one derivatives as anti-inflammatory and analgesic agents” (Eur J Med Chem, 2010).

Legend:
[1] = test system: Rattus norvegicus; assay: Antiinflammatory activity in rat assessed as reduction in carrageenan-induced paw edema at 9 mg/kg, ip administered 1 hr before carrageenan challenge measured after 1 hr; assay type: functional; design: unit not given here; conditions: route intraperitoneal
Summary of the method: (§1)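 Adult rats of either sex (150–200 g), randomly grouped. Compounds were dissolved in DMSO and given i.p. at 9 mg/kg; indomethacin was given at 10 mg/kg; controls received DMSO i.p. Dosing was 1 h before 100 ul of 1% carrageenan in saline injected subplantar into the right hind paw. Paw volume was measured by planimeter before and at 1, 2, 3 and 4 h. Values are mean ± S.E., analysed by one-way ANOVA with LSD.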

[2] = test system: Rattus norvegicus; assay: Antiinflammatory activity in rat assessed as reduction in carrageenan-induced paw edema at 9 mg/kg, ip administered 1 hr before carrageenan challenge measured after 2 hrs; assay type: functional; design: unit not given here; conditions: route intraperitoneal; summary of the method: as §1
[3] = test system: Rattus norvegicus; assay: Antiinflammatory activity in rat assessed as reduction in carrageenan-induced paw edema at 9 mg/kg, ip administered 1 hr before carrageenan challenge measured after 3 hrs; assay type: functional; design: unit not given here; conditions: route intraperitoneal; summary of the method: as §1
[4] = test system: Mus musculus; assay: Analgesic activity in mouse assessed as reaction time administered 1 hr before test measured after 1 hr by hot plate test; assay type: functional
Summary of the method: (§2)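 Hot-plate test in adult mice (20–25 g), plate at 52 °C (±0.1 °C). Vehicle, compounds or tramadol (20 mg/Kg b wt) were given 60 min before testing. Latency to lick a hind paw or jump was recorded before dosing and at 1 and 2 h after. Values are mean ± S.E. of six animals per group, with Dunnett's test against control.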

[5] = test system: Mus musculus; assay: Analgesic activity in mouse assessed as reaction time administered 1 hr before test measured after 2 hrs by hot plate test; assay type: functional; summary of the method: as §2
[6] = test system: Rattus norvegicus; assay: Gastrointestinal toxicity in Wistar rat assessed as ulcerogenic effect at 9 mg/kg, po after 7 hrs; assay type: organism-based; design: dose 9 mg/kg, route oral; conditions: in vivo
Summary of the method: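 Male Wistar rats, 150–175 g, groups of 5, fasted 48 h, then given 9 mg/kg orally as an aqueous suspension (10 mL/kg). Killed 7 h later. Stomachs were opened along the greater curvature and inspected for irritation, scored as number of ulcers, ulcer severity and number of rats with ulcers per 5. Ethanol control, indomethacin reference. Reported as mean ± S.E.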

[7] = test system: Mus musculus; assay: Analgesic activity in mouse assessed as reaction time at 20 mg/kg administered 1 hr before test measured after 1 hr by hot plate test; assay type: functional; summary of the method: as §2
[8] = test system: Mus musculus; assay: Analgesic activity in mouse assessed as reaction time at 20 mg/kg administered 1 hr before test measured after 2 hrs by hot plate test; assay type: functional; summary of the method: as §2

Row | Compound | Activity [1] | Activity [2] | Activity [3] | Time [4] [s] | Time [5] [s] | UI [6] | Time [7] [s] | Time [8] [s]
1 | CN(C)c1ccc(C2CC(c3ccc(N4C(=O)c5ccccc5NC45CCCCC5)cc3)=NN2c2ccccc2)cc1 (centres undefined) | 57.9 | 65.4 | 66.4 | 15 | 20.5 | 10.4 | – | –
2 | O=C1c2ccccc2NC2(CCCCC2)N1c1ccc(C2=NN(c3ccccc3)C(c3ccco3)C2)cc1 (centres undefined) | 52.2 | 79.1 | 82.5 | 9.2 | 10.9 | – | – | –
3 | CCOC(=O)c1ccc(N2C(=O)c3ccccc3NC23CCCCC3)cc1 | 44.2 | 59.6 | 67.8 | 12 | 14.6 | – | – | –
4 | COc1ccc(/C=N/NC(=O)c2ccc(N3C(=O)c4ccccc4NC34CCCCC4)cc2)cc1 | 72.4 | 88 | 88.7 | 13.3 | 16.9 | – | – | –
5 | O=C(NN1C(=O)CN(C2CCCCC2)C1=S)c1ccc(N2C(=O)c3ccccc3NC23CCCCC3)cc1 | 54.9 | 66.7 | 77.2 | 8.9 | 13 | – | – | –
6 | NNC(=O)c1ccc(N2C(=O)c3ccccc3NC23CCCCC3)cc1 | 57.5 | 85.7 | 82.1 | 9.4 | 17 | – | – | –
7 | NS(=O)(=O)c1ccc(N2C(=O)c3ccccc3NC23CCCCC3)cc1 | 57.7 | 78.9 | 87.7 | 9.5 | 17.5 | – | – | –
8 | O=C1c2ccccc2NC2(CCCCC2)N1c1ccc(S(=O)(=O)Nc2ncccn2)cc1 | 60.4 | 74.1 | 80.1 | 19.8 | 21.6 | 0.6 | – | –
9 | CCC(=S)NS(=O)(=O)c1ccc(N2C(=O)c3ccccc3NC23CCCCC3)cc1 | 67.5 | 83.4 | 88.6 | 11 | 19.1 | – | – | –
10 | N#Cc1c(-c2ccc(F)cc2)cc(-c2ccc(N3C(=O)c4ccccc4NC34CCCCC4)cc2)[nH]c1=O | 85.4 | 74.6 | 88 | 11.8 | 13.5 | – | – | –
11 | N#Cc1c(-c2ccccc2O)cc(-c2ccc(N3C(=O)c4ccccc4NC34CCCCC4)cc2)[nH]c1=O | 49.4 | 71.8 | 76.4 | 24.9 | 19.4 | 0 | – | –
12 | O=C(NN1C(=O)CSC1c1cccs1)c1ccc(N2C(=O)c3ccccc3NC23CCCCC3)cc1 (centres undefined) | 56.2 | 65.1 | 55.9 | 21 | 18.4 | 0.4 | – | –
13 | O=C(NNC(=S)NC1CCCCC1)c1ccc(N2C(=O)c3ccccc3NC23CCCCC3)cc1 | 65.1 | 82.1 | 83.9 | 9.3 | 17.2 | – | – | –
14 | N#Cc1c(-c2ccccc2O)cc(-c2ccc(N3C(=O)c4ccccc4NC34CCCCC4)cc2)[nH]c1=N | 61 | 66.6 | 68.6 | 14.6 | 18.4 | 2 | – | –
15 | O=C(/C=C/c1ccco1)c1ccc(N2C(=O)c3ccccc3NC23CCCCC3)cc1 | 60.4 | 93.8 | 94.8 | 9.6 | 17.1 | – | – | –
16 | O=C(NN1C(=O)CC(=O)N(C2CCCCC2)C1=S)c1ccc(N2C(=O)c3ccccc3NC23CCCCC3)cc1 | 61.7 | 79.3 | 85.1 | 9.4 | 17.1 | – | – | –
17 | CC(=O)N1N=C(c2ccc(N3C(=O)c4ccccc4NC34CCCCC4)cc2)CC1c1ccco1 (centres undefined) | 49.9 | 88.7 | 83.5 | 9.5 | 17 | – | – | –
18 | N#Cc1c(-c2ccc(F)cc2)cc(-c2ccc(N3C(=O)c4ccccc4NC34CCCCC4)cc2)[nH]c1=N | 66.4 | 78.2 | 81.3 | 24.1 | 17.8 | 3.2 | – | –
19 | CC(=O)c1ccc(N2C(=O)c3ccccc3NC23CCCCC3)cc1 | 54.6 | 80.9 | 81.5 | 9.1 | 17 | – | – | –
20 | COc1ccc2c(c1)c(CC(=O)O)c(C)n2C(=O)c1ccc(Cl)cc1 [INDOMETHACIN] | – | – | – | – | – | 9.8 | – | –
21 | COc1cccc(C2(O)CCCCC2CN(C)C)c1 (centres undefined) [TRAMADOL] | – | – | – | – | – | – | 17.6 | 18.2
